In ChEMBL document CHEMBL1817551, “Design of small molecule inhibitors of acetyl-CoA carboxylase 1 and 2 showing reduction of hepatic malonyl-CoA levels in vivo in obese Zucker rats” (Bioorg Med Chem, 2011):
In brackets after ≈: the same amount, converted by molar mass.

Assays:
[1] = Lipophilicity, log D of the compound; format: physicochemical; settings: octanol/water
[2] = molecular target: Acetyl-CoA carboxylase 2 (Homo sapiens, UniProt O00763); assay: Inhibition of human recombinant his-tagged ACC2 expressed in baculovirus/Sf9 cell assessed as inorganic phosphate formation […] measured after 1.5 hrs by Malachite green reagent method
[3] = molecular target: Acetyl-CoA carboxylase 1 (Homo sapiens, UniProt Q13085); assay: Inhibition of human recombinant his-tagged ACC1 expressed in baculovirus/Sf9 cell assessed as inorganic phosphate formation […] measured after 1.5 hrs by Malachite green reagent method
[4] = Solubility of the compound after 16 hrs by LC-UV/MS analysis; format: physicochemical
[5] = Intrinsic clearance in human liver microsome at 1 uM after 30 mins by LC-UV/MS analysis; format: ADME; settings: liver microsomes
[6] = species: Homo sapiens; assay: Ratio IC50 for human ACC2 to IC50 for human ACC1
[7] = molecular target: CYP2C19 (Homo sapiens, UniProt P33261); assay: Inhibition of CYP2C19 at 13 uM; format: ADME
[8] = molecular target: CYP2D6 (Homo sapiens, UniProt P10635); assay: Inhibition of CYP2D6 at 13 uM; format: ADME
[9] = molecular target: T1, CYP1A2 (Homo sapiens, UniProt P05177); assay: Inhibition of CYP1A2 at 13 uM; format: ADME
T1 sequence (P05177 whole entry): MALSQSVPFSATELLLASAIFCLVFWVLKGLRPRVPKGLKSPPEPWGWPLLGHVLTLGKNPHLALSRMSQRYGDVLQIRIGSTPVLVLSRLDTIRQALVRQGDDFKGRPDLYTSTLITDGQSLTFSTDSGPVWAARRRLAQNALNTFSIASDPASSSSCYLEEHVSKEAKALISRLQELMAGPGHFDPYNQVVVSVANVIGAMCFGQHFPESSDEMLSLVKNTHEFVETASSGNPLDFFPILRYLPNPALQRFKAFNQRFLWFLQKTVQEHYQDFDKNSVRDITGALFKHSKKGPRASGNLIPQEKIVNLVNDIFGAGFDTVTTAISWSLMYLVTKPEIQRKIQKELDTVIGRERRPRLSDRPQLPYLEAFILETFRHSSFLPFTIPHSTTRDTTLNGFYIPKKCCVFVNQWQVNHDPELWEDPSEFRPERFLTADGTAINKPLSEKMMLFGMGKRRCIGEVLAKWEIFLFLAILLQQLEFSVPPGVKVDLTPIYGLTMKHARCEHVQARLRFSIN

[10] = molecular target: CYP2C9 (Homo sapiens, UniProt P11712); assay: Inhibition of CYP2C9 at 13 uM; format: ADME
[11] = molecular target: CYP3A4 (Homo sapiens, UniProt P08684); assay: Inhibition of CYP3A4 at 13 uM; format: ADME
[12] = Fraction unbound in human plasma at 10 uM after 18 hrs by equilibrium dialysis method; format: ADME, cell-free
[13] = Clearance in Sprague-Dawley rat at 3 to 5 umol/kg, iv; format: ADME, organism-based; settings: in vivo
[14] = system: Rattus norvegicus; assay: Ratio of […] to fraction unbound in Sprague-Dawley rat at 3 to 5 umol/kg, iv; format: ADME, organism-based; settings: in vivo
[15] = Clearance in C57BL/6 mouse at 20 umol/kg, iv and 20 umol/kg, po; format: ADME, organism-based; settings: in vivo
[16] = Volume of distribution in C57BL/6 mouse at 20 umol/kg, iv and 20 umol/kg, po; format: ADME, organism-based; settings: in vivo
[17] = Half life in C57BL/6 mouse at 20 umol/kg, po; format: ADME, organism-based; settings: in vivo
[18] = Oral bioavailability in C57BL/6 mouse at 20 umol/kg; format: ADME, organism-based; settings: in vivo
[19] = molecular target: Acetyl-Coenzyme A carboxylase 2 (Rattus norvegicus, UniProt Q1HEC0); assay: Inhibition of ACC2 […] preincubated for 15 mins measured after 1.5 hrs using Malachite green reagent method
[20] = system: Rattus norvegicus; assay: Antiobesity activity in obese Zucker rat assessed as reduction in hepatic malonyl-coA level, iv administered 2 hrs; format: functional; set-up: scale not given: the % may be the effect or the level left
Method in brief: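 Obese Zucker rats were anaesthetized with Inactin (180 mg/kg ip), tracheotomized and fitted with carotid and jugular catheters. After 1.5 h post-surgery stabilization at 37.5 °C, compound or vehicle was infused iv; lean vehicle controls were included. Hepatic malonyl-CoA was measured by ion-pair HPLC–negative ESI MS/MS against a ¹³C₃ internal standard and related to plasma free exposure (fu×Cp/rat ACC2 IC50).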

[21] = molecular target: Voltage-gated inwardly rectifying potassium channel KCNH2 (Homo sapiens, UniProt Q12809)
[22] = molecular target: Acetyl-CoA carboxylase 1 (Rattus norvegicus, UniProt P11497); assay: Inhibition of rat ACC1 assessed as inorganic phosphate generation preincubated for 5 mins measured after 1.5 hrs using Malachite green reagent method
[23] = Fraction unbound in rat plasma at 10 uM after 18 hrs by equilibrium dialysis method; format: ADME, cell-free

Acetyl-CoA carboxylase 2, sequence (O00763 whole entry): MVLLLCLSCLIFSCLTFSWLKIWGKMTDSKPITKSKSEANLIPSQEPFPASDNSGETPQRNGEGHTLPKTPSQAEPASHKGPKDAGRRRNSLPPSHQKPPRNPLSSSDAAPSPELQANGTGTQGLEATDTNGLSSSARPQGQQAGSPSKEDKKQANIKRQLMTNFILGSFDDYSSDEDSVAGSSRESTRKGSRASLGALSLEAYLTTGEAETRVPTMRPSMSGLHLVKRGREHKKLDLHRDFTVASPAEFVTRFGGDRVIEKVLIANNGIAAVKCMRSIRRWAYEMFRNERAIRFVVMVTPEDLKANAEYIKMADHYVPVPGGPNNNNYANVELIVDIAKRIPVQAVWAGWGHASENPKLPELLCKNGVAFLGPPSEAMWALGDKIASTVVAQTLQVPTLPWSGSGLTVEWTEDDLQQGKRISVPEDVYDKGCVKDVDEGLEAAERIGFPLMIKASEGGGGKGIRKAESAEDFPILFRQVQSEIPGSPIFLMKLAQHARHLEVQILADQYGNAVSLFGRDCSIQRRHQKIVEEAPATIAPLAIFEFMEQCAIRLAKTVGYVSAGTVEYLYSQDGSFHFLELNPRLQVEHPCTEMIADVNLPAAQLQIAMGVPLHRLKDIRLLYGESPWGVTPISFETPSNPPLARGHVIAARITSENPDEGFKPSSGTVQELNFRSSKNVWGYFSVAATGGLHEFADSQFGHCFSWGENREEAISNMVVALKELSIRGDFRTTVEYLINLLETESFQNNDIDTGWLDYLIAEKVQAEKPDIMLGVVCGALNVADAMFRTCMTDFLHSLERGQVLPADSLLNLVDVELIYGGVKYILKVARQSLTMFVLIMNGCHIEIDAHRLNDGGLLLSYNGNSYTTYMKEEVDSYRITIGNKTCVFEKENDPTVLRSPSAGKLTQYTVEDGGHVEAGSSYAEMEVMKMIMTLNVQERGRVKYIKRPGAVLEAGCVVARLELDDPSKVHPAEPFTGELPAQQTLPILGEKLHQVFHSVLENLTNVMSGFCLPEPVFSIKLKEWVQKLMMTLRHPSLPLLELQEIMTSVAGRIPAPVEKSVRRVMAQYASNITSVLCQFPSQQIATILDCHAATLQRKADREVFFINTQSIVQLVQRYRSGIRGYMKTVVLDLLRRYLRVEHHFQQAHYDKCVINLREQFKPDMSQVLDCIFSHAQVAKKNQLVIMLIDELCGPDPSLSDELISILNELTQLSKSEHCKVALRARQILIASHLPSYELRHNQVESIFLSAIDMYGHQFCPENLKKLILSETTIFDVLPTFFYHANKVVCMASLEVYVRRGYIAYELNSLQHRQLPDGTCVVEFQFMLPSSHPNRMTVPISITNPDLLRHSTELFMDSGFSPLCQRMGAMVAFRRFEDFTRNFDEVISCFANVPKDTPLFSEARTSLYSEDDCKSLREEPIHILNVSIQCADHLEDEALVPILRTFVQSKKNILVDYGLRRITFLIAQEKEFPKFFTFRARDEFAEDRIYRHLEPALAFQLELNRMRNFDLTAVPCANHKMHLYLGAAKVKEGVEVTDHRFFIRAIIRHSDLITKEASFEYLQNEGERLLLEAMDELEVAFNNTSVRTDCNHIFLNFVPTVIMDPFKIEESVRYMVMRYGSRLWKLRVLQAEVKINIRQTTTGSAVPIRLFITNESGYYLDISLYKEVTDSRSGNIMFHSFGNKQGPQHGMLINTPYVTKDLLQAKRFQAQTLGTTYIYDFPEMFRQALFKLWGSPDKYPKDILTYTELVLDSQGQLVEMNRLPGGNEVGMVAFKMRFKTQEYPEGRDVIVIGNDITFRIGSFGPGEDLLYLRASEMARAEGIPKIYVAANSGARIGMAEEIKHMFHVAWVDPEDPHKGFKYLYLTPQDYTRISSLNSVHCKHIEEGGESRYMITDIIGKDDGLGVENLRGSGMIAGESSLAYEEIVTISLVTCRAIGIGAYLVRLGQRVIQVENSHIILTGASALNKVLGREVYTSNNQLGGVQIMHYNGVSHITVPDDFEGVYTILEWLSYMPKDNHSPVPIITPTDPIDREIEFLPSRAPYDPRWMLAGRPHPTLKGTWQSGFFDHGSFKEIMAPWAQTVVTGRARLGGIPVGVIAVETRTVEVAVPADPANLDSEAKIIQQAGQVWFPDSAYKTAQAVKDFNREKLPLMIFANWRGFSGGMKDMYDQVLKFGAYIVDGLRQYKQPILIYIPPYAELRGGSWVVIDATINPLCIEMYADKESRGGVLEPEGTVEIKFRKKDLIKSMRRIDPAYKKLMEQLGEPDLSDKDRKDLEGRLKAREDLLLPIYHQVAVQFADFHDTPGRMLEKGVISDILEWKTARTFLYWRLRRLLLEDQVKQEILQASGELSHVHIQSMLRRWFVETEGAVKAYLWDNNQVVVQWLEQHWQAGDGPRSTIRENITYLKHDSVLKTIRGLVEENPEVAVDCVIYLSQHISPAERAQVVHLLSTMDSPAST
CYP2C19, sequence (P33261 whole entry): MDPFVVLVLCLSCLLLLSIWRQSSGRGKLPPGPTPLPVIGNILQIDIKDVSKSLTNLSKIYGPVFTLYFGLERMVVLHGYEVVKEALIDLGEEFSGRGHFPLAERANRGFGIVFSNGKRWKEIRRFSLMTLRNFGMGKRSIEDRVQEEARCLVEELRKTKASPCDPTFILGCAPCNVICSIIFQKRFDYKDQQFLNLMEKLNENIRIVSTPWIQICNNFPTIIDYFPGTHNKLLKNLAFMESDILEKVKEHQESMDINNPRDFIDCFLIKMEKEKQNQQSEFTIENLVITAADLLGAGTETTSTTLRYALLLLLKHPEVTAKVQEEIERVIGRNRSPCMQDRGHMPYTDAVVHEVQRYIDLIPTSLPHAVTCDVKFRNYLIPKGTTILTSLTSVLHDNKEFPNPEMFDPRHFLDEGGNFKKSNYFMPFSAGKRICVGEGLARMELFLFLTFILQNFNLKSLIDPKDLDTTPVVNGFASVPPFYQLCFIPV
CYP2C9, sequence (P11712 whole entry): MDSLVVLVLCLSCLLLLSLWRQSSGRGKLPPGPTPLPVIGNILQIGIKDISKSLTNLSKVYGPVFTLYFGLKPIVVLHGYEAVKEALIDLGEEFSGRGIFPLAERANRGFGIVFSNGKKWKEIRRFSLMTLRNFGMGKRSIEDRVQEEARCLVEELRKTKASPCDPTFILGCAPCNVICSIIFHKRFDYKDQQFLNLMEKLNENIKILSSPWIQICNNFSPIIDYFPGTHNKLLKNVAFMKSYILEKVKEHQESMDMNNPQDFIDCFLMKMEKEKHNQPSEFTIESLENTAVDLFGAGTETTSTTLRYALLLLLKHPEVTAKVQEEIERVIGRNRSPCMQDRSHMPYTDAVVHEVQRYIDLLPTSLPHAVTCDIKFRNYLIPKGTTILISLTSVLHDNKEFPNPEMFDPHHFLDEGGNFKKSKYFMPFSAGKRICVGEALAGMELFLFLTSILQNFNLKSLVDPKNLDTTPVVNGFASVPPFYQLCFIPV
CYP2D6, sequence (P10635 whole entry): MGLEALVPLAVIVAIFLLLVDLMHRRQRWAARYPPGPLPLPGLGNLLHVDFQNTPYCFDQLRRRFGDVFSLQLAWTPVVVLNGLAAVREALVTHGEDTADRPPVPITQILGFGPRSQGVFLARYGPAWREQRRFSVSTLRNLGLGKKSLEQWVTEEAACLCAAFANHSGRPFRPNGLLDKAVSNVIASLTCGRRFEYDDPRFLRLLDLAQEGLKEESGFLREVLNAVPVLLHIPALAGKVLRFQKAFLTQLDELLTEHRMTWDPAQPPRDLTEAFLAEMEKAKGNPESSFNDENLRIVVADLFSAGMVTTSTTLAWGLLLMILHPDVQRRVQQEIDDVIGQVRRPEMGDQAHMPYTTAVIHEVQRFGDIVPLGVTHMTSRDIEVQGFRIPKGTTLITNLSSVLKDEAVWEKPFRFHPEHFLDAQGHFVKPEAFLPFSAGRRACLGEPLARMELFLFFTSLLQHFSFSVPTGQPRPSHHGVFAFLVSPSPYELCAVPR
CYP3A4, sequence (P08684 whole entry): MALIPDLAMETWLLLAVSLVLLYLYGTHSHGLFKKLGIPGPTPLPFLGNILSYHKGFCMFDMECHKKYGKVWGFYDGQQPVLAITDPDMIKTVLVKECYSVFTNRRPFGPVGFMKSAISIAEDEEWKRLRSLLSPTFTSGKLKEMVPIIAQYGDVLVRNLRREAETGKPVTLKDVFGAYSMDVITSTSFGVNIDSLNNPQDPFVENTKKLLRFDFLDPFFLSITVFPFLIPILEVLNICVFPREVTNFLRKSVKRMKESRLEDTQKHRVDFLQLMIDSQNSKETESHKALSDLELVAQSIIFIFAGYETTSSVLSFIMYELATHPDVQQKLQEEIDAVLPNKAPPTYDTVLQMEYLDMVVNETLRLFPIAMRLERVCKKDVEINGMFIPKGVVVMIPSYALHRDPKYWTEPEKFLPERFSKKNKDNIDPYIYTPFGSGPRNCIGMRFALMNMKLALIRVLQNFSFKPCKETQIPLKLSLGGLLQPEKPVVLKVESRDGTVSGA

## CCOC(=O)NC[C@H]1CC[C@H](CNC(=O)c2cc(N3CCC(CCN(C)C)CC3)nc3ccccc23)CC1
[1]
  logD: 2.6
[2]
  IC50: 1400 nM
[3]
  IC50: 8000 nM

## CN(C)CCn1cc(-c2cc(C(=O)NC[C@H]3CC[C@H](CNC(=O)OC(C)(C)C)CC3)c3ccccc3n2)cn1
[1]
  logD: 3.6
[3]
  IC50: 1300 nM

## CC(C)(C)OC(=O)NC[C@H]1CC[C@H](CNC(=O)c2cc(-c3ccncc3)nc3ccccc23)CC1
[1]
  logD: 4.4
[4]
  solubility at 16 h: < 1 µM
[5]
  microsomal CLint at 1 µM: 146 µL/min/mg
[3]
  IC50: 1100 nM

## CC(C)(C)OC(=O)NC[C@H]1CC[C@@H](CNC(=O)c2cc(-c3ccccc3)nc3ccccc23)CC1
[2]
  IC50: 1000 nM

## CC(C)(C)OC(=O)NC[C@H]1CC[C@H](CNC(=O)c2cc(N3CCC(CCO)CC3)nc3ccccc23)CC1
[1]
  logD: 4.5
[2]
  IC50: 230 nM
[3]
  IC50: 2300 nM
[6]
  Ratio IC50: 10

## O=C(c1cc(-c2ccccc2)nc2ccccc12)N1CCN(Cc2ccc3c(c2)OCO3)CC1
[2]
  IC50: 3600 nM

## CN(C)CCOC1CN(c2cc(C(=O)NC[C@H]3CC[C@H](CNC(=O)OC(C)(C)C)CC3)c3ccccc3n2)C1
[1]
  logD: 3

## CN(C)CCN1CCN(c2cc(C(=O)NC[C@H]3CC[C@H](CNC(=O)OC(C)(C)C)CC3)c3ccccc3n2)CC1
[1]
  logD: 3.4
[4]
  solubility at 16 h: 73 µM (≈ 40.4 µg/mL)
[5]
  microsomal CLint at 1 µM: < 12 µL/min/mg
[7]
  inhibition at 13 µM: < 50%
[8]
  inhibition at 13 µM: < 50%
[2]
  IC50: 730 nM
[3]
  IC50: 5300 nM
[9]
  inhibition at 13 µM: < 50%
[10]
  inhibition at 13 µM: < 50%
[11]
  inhibition at 13 µM: < 50%

## CN(C)CCC1CCN(c2cc(C(=O)NC[C@H]3CC[C@H](CNC(=O)OC4CCOCC4)CC3)c3ccccc3n2)CC1
[1]
  logD: 2.3

## CC(C)(C)OC(=O)NC[C@H]1CC[C@H](CNC(=O)c2cc(N3CCC(CN)CC3)nc3ccccc23)CC1
[1]
  logD: 3.2
[2]
  IC50: 690 nM
[3]
  IC50: 4300 nM

## CC(C)(C)OC(=O)NC[C@H]1CC[C@H](CNS(=O)(=O)c2cc(-c3ccccc3)nc3ccccc23)CC1
[2]
  IC50: 690 nM

## CN(C)CCC1CCN(c2cc(C(=O)NC[C@H]3CC[C@H](COC(=O)NC(C)(C)C)CC3)c3ccccc3n2)CC1
[1]
  logD: 3.6
[2]
  IC50: 1700 nM
[3]
  IC50: 9900 nM

## CC(C)(C)OC(=O)NC[C@H]1CC[C@H](CNC(=O)c2cc(-c3ccccc3)nc3[nH]ccc23)CC1
[1]
  logD: 4.7
[2]
  IC50: 780 nM

## CN(C)CCC1CCN(c2cc(C(=O)NC[C@H]3CC[C@H](CNC(=O)OC(C)(C)C)CC3)c3ccccc3n2)CC1
[1]
  logD: 3.6
[4]
  solubility at 16 h: 79 µM (≈ 43.6 µg/mL)
[12]
  fraction unbound at 18 h, 10 µM: 0.034
[5]
  microsomal CLint at 1 µM: 14 µL/min/mg
[13]
  clearance: 32 mL/min/kg
[14]
  Ratio: 800
[7]
  inhibition at 13 µM: < 50%
[8]
  inhibition at 13 µM: < 50%
[2]
  IC50: 110 nM
[3]
  IC50: 1200 nM
[15]
  clearance: 46 mL/min/kg
[16]
  Vd: 6.7 L/kg
[17]
  half-life: 4.5 h
[18]
  bioavailability: 131%
[19]
  IC50: 190 nM
[20]
  Activity: 50%
[9]
  inhibition at 13 µM: < 50%
[10]
  inhibition at 13 µM: < 50%
[11]
  inhibition at 13 µM: < 50%
[6]
  Ratio IC50: 10
[21]
  IC50: > 33000 nM
[22]
  IC50: 460 nM

## CC(C)(C)OC(=O)NC[C@H]1CC[C@H](CNC(=O)c2cc(-c3ccccc3)nc3ccccc23)CC1
[1]
  logD: 5.9
[4]
  solubility at 16 h: < 1 µM
[12]
  fraction unbound at 18 h, 10 µM: 0.001
[5]
  microsomal CLint at 1 µM: 124 µL/min/mg
[13]
  clearance: 60 mL/min/kg
[23]
  fraction unbound at 18 h, 10 µM: 0.005
[14]
  Ratio: 12000
[2]
  IC50: 210 nM
